The text below walks through data of ChEMBL document CHEMBL1765020, “Synthesis and structure-affinity relationships of novel dibenzylideneacetone derivatives as probes for β-amyloid plaques” (J Med Chem, 2011).

Calls of active or inactive are those of the source. The calls are words filed in the database; no cut-off is given here.

For assay [1], the species on record is Mus musculus. The assay can be described thus: Binding affinity to amyloid beta (1 to 42) aggregate in APP/PS1 transgenic C57BL/6 mouse brain after 1 hr by autoradiography. As to conditions: C57BL6, tested as the 18F-labelled form. It counts as tissue-based. An outline of the steps: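 Paraffin brain sections from 12-month-old male C57BL6-APP/PS1 mice, with wild-type male C57BL6 controls, were deparaffinized through xylene and graded ethanol, then held 30 min in PBS (0.2 M, pH 7.4). Sections were incubated 1 h at room temperature with radiotracer (5 μCi/100 μL), washed 3 min in 40% ethanol, rinsed in water, dried and exposed to an imaging plate overnight.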

The species entered for assay [2] is Mus musculus. Put plainly: Binding affinity to amyloid beta (1 to 42) aggregate in APP/PS1 transgenic C57BL/6 mouse brain by Thioflavin S fluorescent staining assay. As to conditions: C57BL6, tested as the 18F-labelled form. It counts as tissue-based. The gist of the method: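 The same Tg mouse sections used for autoradiography were stained with thioflavin S to locate plaques. Fluorescence was viewed by microscope: excitation 400–440 nm, dichroic 455 nm, long-pass 470 nm.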

For assay [3], the target named is Amyloid-beta precursor protein (Homo sapiens) (UniProt P05067). The assay can be described thus: Binding affinity to amyloid beta (1 to 42) aggregate in Alzheimer disease patient brain by immunohistochemical staining using amyloid beta antibody. As to conditions: tested as the 18F-labelled form. The gist of the method:
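Plaque presence and location in the AD patient temporal-lobe sections were confirmed by immunohistochemistry with monoclonal anti-Aβ1-42 antibody BC05.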

The nature of assay [4]: Displacement of [125I]IMPY from amyloid beta (1 to 42) aggregate after 2 hrs by gamma counting. The gist of the method:
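Competition binding in 1 mL PBS (0.2 M, pH 7.4). Aggregated Aβ1-42 fibrils (60 nM final) with [125I]IMPY and inhibitor at 10^-5 to 10^-10 M, added in ethanol. Nonspecific binding was defined with 1 μM IMPY. Incubated 2 h at 37 °C with shaking, then vacuum-filtered through glass fibre filters and the bound fraction gamma-counted. IC50 was converted to Ki by Cheng-Prusoff; triplicate, mean ± SD.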

Chain of Amyloid-beta precursor protein (Homo sapiens) (P05067 whole entry): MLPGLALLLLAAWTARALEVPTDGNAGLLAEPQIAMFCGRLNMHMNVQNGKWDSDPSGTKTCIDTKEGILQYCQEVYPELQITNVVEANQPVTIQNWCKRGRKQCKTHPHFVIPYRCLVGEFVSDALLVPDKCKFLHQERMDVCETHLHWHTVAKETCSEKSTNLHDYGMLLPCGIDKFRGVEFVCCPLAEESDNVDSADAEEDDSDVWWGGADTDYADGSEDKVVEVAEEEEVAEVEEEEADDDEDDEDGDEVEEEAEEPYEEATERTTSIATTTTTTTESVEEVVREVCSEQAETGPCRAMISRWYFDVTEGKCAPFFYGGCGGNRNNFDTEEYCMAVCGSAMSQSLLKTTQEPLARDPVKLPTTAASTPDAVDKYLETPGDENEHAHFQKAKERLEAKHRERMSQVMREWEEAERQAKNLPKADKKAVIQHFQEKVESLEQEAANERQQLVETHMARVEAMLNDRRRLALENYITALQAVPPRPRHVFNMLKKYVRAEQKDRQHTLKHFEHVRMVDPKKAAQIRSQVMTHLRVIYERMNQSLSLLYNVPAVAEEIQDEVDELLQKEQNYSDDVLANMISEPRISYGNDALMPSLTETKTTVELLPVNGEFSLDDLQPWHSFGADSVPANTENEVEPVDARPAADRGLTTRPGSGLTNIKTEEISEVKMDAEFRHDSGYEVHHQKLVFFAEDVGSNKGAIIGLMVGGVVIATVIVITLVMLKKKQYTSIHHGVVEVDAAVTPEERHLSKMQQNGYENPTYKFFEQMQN

Regarding `CNc1ccc(/C=C/C(=O)/C=C/c2ccc(OCCOCCOCCF)cc2)cc1`, the result (in the assay listed under Mus musculus [1]; in the assay filed under Mus musculus [2]; in assay [3]) was Active. In assay [4], the Ki was 8.6 nM.

With `CN(C)c1ccc(/C=C/C(=O)/C=C/c2ccc(OCCOCCOCCF)cc2)cc1`, the result (in the assay filed under Mus musculus [1]; in the assay listed under Mus musculus [2]; in assay [3]) was Active. The Ki in assay [4] amounted to 6.9 nM.
